Usually inhibition stands for the relative decrease from the control value, in per cent.

Each structure is given as a SMILES string. Among all 220,000 compounds or so, about 440 (0.2%) were called active. The entries come from a sample that favours actives as a whole. Unmarked numbers belong to inactive results.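 The calls were made as follows: active = inhibition above the campaign mean of all tested compounds plus 3 SD (cut at about 14% in these data); inactive = the rest.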

Chain of Serine hydrolase RBBP9 (Homo sapiens) (O75884 whole entry, looked up): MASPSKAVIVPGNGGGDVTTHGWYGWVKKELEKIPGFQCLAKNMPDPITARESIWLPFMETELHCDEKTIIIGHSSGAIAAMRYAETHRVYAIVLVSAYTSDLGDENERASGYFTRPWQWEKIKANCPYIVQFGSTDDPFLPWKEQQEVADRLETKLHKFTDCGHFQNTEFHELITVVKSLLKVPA

This assay concerns the target Serine hydrolase RBBP9 (Homo sapiens) (UniProt O75884). The experiment in a line: human RBBP9 inhibitors, primary screen, biochemical, fluorescence polarization, FP-Rh probe, HTS (AID 1515).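 Also: plate controls were DMSO wells with RBBP9 for no effect and wells lacking RBBP9 protein for full effect.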 As to conditions: recombinant RBBP9, FP-Rh probe fluorescence polarization; at 7.94 µM; stronger effect = higher value. The essentials:
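Test system: recombinant human RBBP9. Quantity: 2.5 µM RBBP9 dispensing solution, before mixing. Detection: FP readout at 525/598 nm. Reagent: Serine-hydrolase probe FP-Rh, 375 nM pre-mixing. Measure: % inhibition. Control set: DMSO-treated enzyme wells and wells lacking RBBP9. Buffer or medium: Tris-NaCl-Pluronic buffer, pH 8.0. Times: preincubation 30 min plus labeling 45 min at 25 °C.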
In general terms: In fluorescence polarisation assays a small probe gives low polarisation when free and higher when bound to something large.
For `COc1cc(OC)cc(-c2nc(=S)n3ccsc3n2)c1`, the inhibition was 0.8%.

As for `Cc1ccc2nc(SCc3cn4c(C)cc(C)nc4n3)[nH]c2c1`, the inhibition was -9.49%.

Regarding `N#Cc1cc([N+](=O)[O-])ccc1Oc1cccc(/C=N/NC(=O)c2ccc(Cl)cc2)c1`, the inhibition was 1.74%.

For the compound `CCOC(=O)C1=C(N)N2C(=O)C(C)SC2=C(C(=O)OCC)C1c1cc(OC)c(OC)c(OC)c1` (stereo not drawn), the inhibition was 4.66%.

On to `COc1cccc(-c2nn(-c3ccccc3)cc2/C=C(\C#N)C(=O)NCCCn2ccnc2)c1`, for which the inhibition was -15%.

Consider `COC(=O)c1cccc(NS(C)(=O)=O)c1`, for which the inhibition is 2.15%.

In the case of `O=C1CC(c2ccccc2)=NN1c1ccc([N+](=O)[O-])cc1`, the inhibition was -12.2%.

As for `O=C(CSCc1ccccc1)N1CCc2ccccc21`, the inhibition was -3.54%.

`CCC(=O)N1CCCc2ccccc21`: the inhibition is 16.1% (active).

With `COc1ccc(-c2noc(CN(C)S(=O)(=O)c3ccc(C)cc3)n2)cc1`, the inhibition was -9.12%.

On to `Cn1sc(=O)c2cc(S(=O)(=O)NC3CC3)ccc21`, for which the inhibition is 33.3% (active).

Take `COc1ccc(C(C[N+](=O)[O-])n2nc(C)cc2C)cc1` (stereo not drawn): the inhibition was -13.8%.

In the case of `CCN1C(=O)/C(=C\N2CCOCC2)SC1=S`, the inhibition was -5.07%.

For `Cc1cc(C(=O)OCC(=O)Nc2nnc(C(C)C)s2)c2ccccc2n1`, the inhibition is -5.01%.

`CCOC(=O)NN1C(=O)c2ccccc2NC1c1ccccc1O` (stereo not drawn): the inhibition was 0.52%.

In the case of `CC(OC(=O)c1ccc(NS(=O)(=O)c2ccc3[nH]c(=O)[nH]c3c2)cc1)C(=O)Nc1cccc(Cl)c1Cl` (stereo not drawn), the inhibition is -24.3%.

With `COc1ccc(N2C(=O)C3CCCN3C2c2cccs2)cc1` (stereo not drawn), the inhibition was -3.07%.

As to `Cc1ccnc(Nc2nc3ccccc3s2)n1`, the inhibition was -1.41%.

As for `O=C(CSc1nnc(SCc2ccc(Cl)cc2)s1)N/N=C/c1ccccc1Cl`, the inhibition is -7.13%.

Consider `Cc1ccc(-c2nc(C)sc2CC(=O)O)cc1`, for which the inhibition was -5.14%.

As to `CC1=C(C(=O)Nc2cc(C)ccn2)C(c2cnn(C)c2)C2=C(CC(c3ccccc3)CC2=O)N1` (stereo not drawn), the inhibition was -4.73%.

With `CC(C)NC(=O)C(=O)NCCCOC(C)C`, the inhibition was -0.43%.

With `CN1CCN(C(c2cc3cc4c(cc3[nH]c2=O)OCCO4)c2nnnn2C2CCCC2)CC1` (stereo not drawn), the inhibition was -9.4%.

On to `Cc1ccc(NC(=O)CN2CCC(C(N)=O)CC2)cc1[N+](=O)[O-]`, for which the inhibition was 28.6% (active).

In the case of `C=CS(=O)c1sc(Cl)c(N2CCOCC2)c1[N+](=O)[O-]` (stereo not drawn), the inhibition was 17.3% (active).

`CC(NCc1nc2ccccc2n1C)C12CC3CC(CC(C3)C1)C2` (stereo not drawn): the inhibition is 1.94%.

As for `COc1ccc(NC(C)=O)cc1NC(=O)CN1CCN(C2c3ccccc3-c3ccccc32)CC1`, the inhibition is -0.61%.

Consider `Brc1ccc(-c2n(-c3ccccn3)c3ccccc3[n+]2-c2ccccn2)cc1`, for which the inhibition was 0.06%.

Regarding `COC(=O)c1ccccc1NC(=O)Cc1ccccc1OC`, the inhibition was 6.78%.

On to `CCCc1nc(SCC(=O)Nc2ccc(S(=O)(=O)N(C)C)cc2)c2ccccc2n1`, for which the inhibition is -8.27%.

As to `C=CCn1c(COc2ccccc2F)nnc1SCC(=O)N1CC(=O)Nc2ccccc21`, the inhibition was -3.31%.

Regarding `Cc1ccc(CS(=O)(=O)CCC(=O)NC2CC2)cc1`, the inhibition is -3.2%.

On to `CC1=CC(C)(C)N(C(=O)CSc2nnc(-c3ccccc3)o2)c2ccc(C)cc21`, for which the inhibition is -8.58%.

Turning to `Cc1c(NC(=O)CN2C(=O)C(=O)N(Cc3ccccc3)C2=O)c(=O)n(-c2ccccc2)n1C`, the inhibition was -6.97%.

Consider `COc1ccc([C@H]2[C@H](C(C)=O)N3N=Cc4ccccc4C3C23C(=O)OC(C)(C)OC3=O)cc1` (stereo partly drawn), for which the inhibition was 0.49%.

Consider `Cc1occc1C(=O)N1CCCc2ccccc21`, for which the inhibition is 7.03%.

As to `Cc1ccc(-c2cc(C(=O)NCC3CCCO3)c3ccccc3n2)o1` (stereo not drawn), the inhibition was -0.54%.

On to `O=C(CN1CCN(c2ccc(Cl)cc2)CC1)NCc1cccs1`, for which the inhibition is -5.55%.

Take `CCOc1ccccc1N(CC(=O)NC1CCCCC1)C(=O)CCCC(=O)Nc1ccccn1`: the inhibition is -3.56%.

For `COc1cccc(NC(=O)NCc2ccc(F)cc2)c1`, the inhibition was -0.62%.

As to `Cc1nnc(SC(C(=O)Nc2cc(Cl)cc(Cl)c2)c2ccccc2)[nH]c1=O` (stereo not drawn), the inhibition was -10.7%.

Consider `CC(=O)c1ccc(NC(=O)c2ccc3c(Cl)c4c(nc3c2)CCCC4)cc1`, for which the inhibition is -3.32%.

For `COc1ccc(-c2nnn(Cc3nc(N)nc(N4CCCCC4)n3)n2)cc1`, the inhibition is -9.6%.

`COC(=O)c1ccc(C2C3=C(Nc4nnnn42)c2ccccc2OC3)cc1` (stereo not drawn): the inhibition was -9.06%.

Take `CCN(CC)C(=O)Oc1ccc(OC(=O)N(CC)CC)cc1`: the inhibition is 3.51%.

Turning to `CN(C)c1ccc(C=NCCc2ccc(S(N)(=O)=O)cc2)cc1`, the inhibition is -3.47%.

Turning to `COc1cc2c(cc1OC)CC1(CCCCC1)N=C2`, the inhibition is -7.64%.

Take `Cc1ccc(Sc2ccncc2S(N)(=O)=O)cc1`: the inhibition is -3.25%.

As for `COc1cc(NC(=S)NCc2ccc(S(N)(=O)=O)cc2)cc(OC)c1`, the inhibition was 1.34%.

Take `CCS(=O)(=O)c1ccc(O)c(NC(=O)COc2ccc(Cl)cc2)c1`: the inhibition was -5.54%.

In the case of `COC(=O)CC(=O)N1CCN(c2ccc(Cl)c(Cl)c2)CC1`, the inhibition was 0.17%.

Turning to `CSc1sc(C(=O)NNC(=O)c2ccc(Cl)cc2)c2c1C=CCC2`, the inhibition is -0.01%.

`O=C(NCC1CCCO1)C1CCN(C2CCN(C(=O)C3CCCCC3)CC2)CC1` (stereo not drawn): the inhibition is -1.77%.

For the compound `CCCCCc1nnc(NC(=O)c2ccc(=O)n(C)n2)s1`, the inhibition was -7.4%.

`O=[N+]([O-])c1c(NCCO)cc(Sc2nc3ccccc3s2)c2nonc12`: the inhibition was 16.6% (active).

`Cn1c(CSCC(=O)Nc2ccccc2)nnc1SCc1ccccc1`: the inhibition is 1.33%.

`Cc1cc(C)c[n+](-c2nc3ccccc3nc2[N-]S(=O)(=O)c2cccs2)c1`: the inhibition was -7.26%.

Turning to `CCN(CC)Cc1nc2sc(C)c(C)c2c(=O)[nH]1`, the inhibition is 0.79%.

Regarding `COCCn1nnnc1C(c1cc2ccc(OC)cc2[nH]c1=O)N1CCc2ccccc2C1` (stereo not drawn), the inhibition was 5.71%.

As to `O=c1c2ccccc2nc2n1C(CSCc1cccc(C(F)(F)F)c1)CS2` (stereo not drawn), the inhibition was -8.83%.

Consider `C#CCOCCOCCOCCNc1nc(N2CCN(C(=O)[C@H](C(C)C)n3cc(CCO)nn3)CC2)nc(N2CCN(C(=O)[C@H](C(C)C)n3cc(CCO)nn3)CC2)n1`, for which the inhibition was -3.79%.

Take `COC(=O)Cc1ccc(NC(=S)NCc2ccco2)cc1`: the inhibition was -2.67%.

As to `CC(C)c1ccc(NC(=S)NNc2ccc(Cl)c(C(=O)O)c2)cc1`, the inhibition was -0.79%.

On to `CC(C)Oc1ccc(CCC(=O)NNC(=S)NCc2ccccc2)cc1`, for which the inhibition was -2.85%.

On to `COc1ccc(C(=O)CSc2nnc(-c3ccco3)o2)cc1`, for which the inhibition was -6.2%.

As for `C/C(=N/Nc1nc(-c2ccccc2)c(CC(=O)O)s1)c1ccccc1`, the inhibition was 17% (active).

Consider `CCN(CC)C(=O)N1CCN(C(=O)c2ccc(C)cn2)CC1`, for which the inhibition is 18.9% (active).

As for `Cc1cc(C#N)c(SCC(N)=O)nc1-c1ccc(F)cc1`, the inhibition was -8.75%.

Take `Cc1ccc(CN2CCN(Cc3ccccc3-c3ccco3)CC2CCO)o1` (stereo not drawn): the inhibition is -3.63%.

As to `CCOc1ccc2nc(NCCNC(=O)C(C)(C)C)c(C)cc2c1`, the inhibition is -3.3%.

As to `COc1cc(/C=C2/C(=O)ON=C2C)ccc1OCc1ccccc1F`, the inhibition is -7%.

For the compound `Cc1ccc(C(=O)N2CCN(S(=O)(=O)N3CCOCC3)CC2)cc1`, the inhibition was 0.85%.

As for `CN(/C(=N/S(=O)(=O)c1cccs1)c1ccccc1)c1ccc(O)cc1`, the inhibition is -5.39%.

For `COc1ccccc1N1CCN(CC(=O)NCCc2ccc(S(N)(=O)=O)cc2)CC1`, the inhibition was 0.48%.

Consider `Cc1cc(F)ccc1S(=O)(=O)N1CCCOC1CNC(=O)C(=O)NCCC1=CCCCC1` (stereo not drawn), for which the inhibition is 44.9% (active).

On to `COc1cc(/C=N/NC(=O)Nc2ccccc2)ccc1OCCOc1ccccc1C`, for which the inhibition is 65.1% (active).

For the compound `Cc1ccnc(N2C(=O)c3ccccc3C2Nc2ccc3c(c2)OCCO3)c1` (stereo not drawn), the inhibition is 5.23%.

Regarding `Oc1c(C(c2cccs2)N2CCN(c3ccc(F)cc3)CC2)sc2ncnn12` (stereo not drawn), the inhibition is -6.82%.

In the case of `CCOC(=O)CCCNC(=O)COC(=O)/C=C/c1ccc2c(c1)OCO2`, the inhibition was 6.07%.

Regarding `CC(C)N(Cc1nc(-c2ccc3c(c2)OCO3)no1)CC1CCC(=O)N1` (stereo not drawn), the inhibition is -10.1%.

Regarding `CN(C)c1nnnn1-c1ccc(Cl)cc1`, the inhibition was 3.3%.

For `CC1(C)CC(=O)C2=C(C1)N=C1SCCC(=O)N1C2c1ccc(C(F)(F)F)cc1` (stereo not drawn), the inhibition was -1.93%.

`O=C(NNC1CC(=O)N(c2cccc(Cl)c2)C1=O)c1cccnc1` (stereo not drawn): the inhibition is -9.81%.

As to `COC(=O)C1=C(C)N(C)C(=O)NC1c1ccc([N+](=O)[O-])o1` (stereo not drawn), the inhibition is 4.8%.

Consider `CCC(=O)c1ccc(OCC(O)CN2CC(C)OC(C)C2)cc1` (stereo not drawn), for which the inhibition was -8.04%.

Consider `Cc1ccc(-c2nc(C#N)c(NCCCn3ccnc3)o2)cc1`, for which the inhibition is -5.98%.

On to `CC1CCC(NS(=O)(=O)c2ccc3c(c2)n(C)c(=O)c(=O)n3C)CC1` (stereo not drawn), for which the inhibition is -2.22%.

As to `COc1cccc(NCCC(=O)c2cccc([N+](=O)[O-])c2)c1`, the inhibition is -8.98%.

Take `Cc1nc(SCC(=O)N2CC(=O)Nc3ccccc32)c2c(C)c(C)sc2n1`: the inhibition was -7.82%.

Take `O=C(O)Cc1sc(-c2ccc(C(=O)O)cc2)nc1-c1ccccc1`: the inhibition is -2.34%.

Turning to `COc1ccc2c(c1)C(C)=CC(C)(C)N2C(=O)CNCc1ccc2c(c1)OCO2`, the inhibition was 0.21%.

As for `CCc1ccccc1NC1c2ccccc2C(=O)N1c1cccnc1` (stereo not drawn), the inhibition is 19.1% (active).

As for `CCNC(=S)NNC(=O)C1CCN(Cc2ccccc2)CC1`, the inhibition was -3.59%.
